ChEMBL document CHEMBL4138263, “Taburnaemines A-I, Cytotoxic Vobasinyl-Iboga-Type Bisindole Alkaloids from Tabernaemontana corymbosa” (J Nat Prod, 2018)

What was measured:
Type in all cases: functional, cell-based
[1] = test system: A549; assay: Antiproliferative activity against human A549 cells after 72 hrs by sulforhodamine B assay; conditions: A549, 72 h
How it was run: (§1)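 Cells grown in RPMI-1640 with 2 mM L-glutamine, 25 mM HEPES, 10% FBS, streptomycin and penicillin; seeded at 4000–12 000 cells per well and exposed to compounds for 72 h. Fixed in 10% trichloroacetic acid, stained with 0.04% SRB, bound dye dissolved in 10 mM Tris base, absorbance read at 515 nm. IC50 from at least three independent experiments run in duplicate.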

[2] = test system: MDA-MB-231; assay: Antiproliferative activity against human MDA-MB-231 cells after 72 hrs by sulforhodamine B assay; conditions: MDA-MB-231, 72 h; how it was run: as §1
[3] = test system: KB; assay: Antiproliferative activity against human KB cells after 72 hrs by sulforhodamine B assay; how it was run: as §1
[4] = Antiproliferative activity against human KBVIN cells after 72 hrs by sulforhodamine B assay; how it was run: as §1
[5] = test system: MCF7; assay: Antiproliferative activity against human MCF7 cells after 72 hrs by sulforhodamine B assay; conditions: MCF7, 72 h; how it was run: as §1

SMILES	IC50 [1]	IC50 [2]	IC50 [3]	IC50 [4]	IC50 [5]
CC[C@H]1C[C@H]2CN3CC[C@@]4(O)C(=Nc5cc(OC)c([C@@H]6C[C@H]7[C@@]8(C(=O)OC)CO[C@H](N(C)[C@H]8Cc8c6[nH]c6ccccc86)[C@@]76O[C@H]6C)cc54)[C@](C(=O)OC)(C2)[C@H]13	4.3 µM	4.5 µM	4.7 µM	4.8 µM	4.6 µM
C/C=C1/CN(C)[C@H]2Cc3c([nH]c4ccccc34)[C@H](c3cc4c(cc3OC)N=C3[C@]5(C(=O)OC)C[C@H]6C[C@H](CC)[C@@H]5N(CC[C@@]34O)C6)C[C@H]1[C@]2(CO)C(=O)OC	3.1 µM	2.8 µM	2.7 µM	2.6 µM	3 µM
CC[C@H]1C[C@@H]2C[C@@]3(C(=O)OC)c4[nH]c5c([C@@H]6C[C@H]7[C@@]8(C(=O)OC)CO[C@H](N(C)[C@H]8Cc8c6[nH]c6ccccc86)[C@@]76O[C@H]6C)c(OC)ccc5c4CCN([C@@H]2CC(C)=O)[C@@H]13	8.6 µM	7.7 µM	7.4 µM	6.6 µM	> 10 µM
C/C=C1/CN(C)[C@H]2Cc3c([nH]c4ccccc34)[C@H](c3cc4c5c([nH]c4cc3OC)[C@]3(C(=O)OC)C[C@@H]4C[C@H](CC)[C@@H]3N(CC5)[C@@H]4CC(C)=O)C[C@H]1[C@]2(CO)C(=O)OC	5.6 µM	4.8 µM	5 µM	5.1 µM	6.1 µM
C/C=C1/CN(C)[C@H]2Cc3c([nH]c4ccccc34)[C@H](c3c(OC)ccc4c5c([nH]c34)[C@]3(C(=O)OC)C[C@H]4C[C@H](CC)[C@@H]3N(CC5)[C@@H]4CO)C[C@H]1[C@]2(CO)C(=O)OC	4.3 µM	4.5 µM	4.5 µM	4.9 µM	4.9 µM
C/C=C1/CN(C)[C@H]2Cc3c([nH]c4ccccc34)[C@H](c3cc4c5c([nH]c4cc3OC)[C@]3(C(=O)OC)C[C@@H]4C[C@H](CC)[C@@H]3N(CC5)[C@@H]4CC(C)=O)C[C@H]1[C@@]2(CO)C(=O)OC	4.4 µM	3.2 µM	4.6 µM	4.4 µM	4.4 µM
C/C=C1/CN2COC[C@@]3(C(=O)OC)[C@@H]1C[C@@H](c1cc4c5c([nH]c4cc1OC)[C@]1(C(=O)OC)C[C@@H]4C[C@H](CC)[C@@H]1N(CC5)C4)c1[nH]c4ccccc4c1C[C@H]23	4.3 µM	4.5 µM	4.3 µM	4.4 µM	4.8 µM
CC(=O)O[C@H]1C(=O)[C@@]2(C)[C@H]([C@H](OC(=O)c3ccccc3)[C@]3(O)C[C@H](OC(=O)[C@H](O)[C@@H](NC(=O)c4ccccc4)c4ccccc4)C(C)=C1C3(C)C)[C@]1(OC(C)=O)CO[C@@H]1C[C@@H]2O [PACLITAXEL]	0.0045 µM	0.007 µM	0.0036 µM	2.36 µM	0.0088 µM
C/C=C1/CN(C)[C@H]2Cc3c([nH]c4ccccc34)[C@H](c3c(OC)ccc4c5c([nH]c34)[C@]3(C(=O)OC)C[C@@H]4C[C@H](CC)[C@@H]3N(CC5)C4)C[C@H]1[C@@]2(CO)C(=O)OC	3.5 µM	4.8 µM	4.3 µM	4.7 µM	4.8 µM
CC[C@H]1C[C@@H]2C[C@@]3(C(=O)OC)c4[nH]c5c([C@@H]6C[C@H]7[C@@]8(C(=O)OC)CO[C@H](N(C)[C@H]8Cc8c6[nH]c6ccccc86)[C@]76O[C@@H]6C)c(OC)ccc5c4CCN([C@@H]2CC(C)=O)[C@@H]13	> 10 µM	> 10 µM	> 10 µM	> 10 µM	> 10 µM
C/C=C1/CN(C)[C@H]2Cc3c([nH]c4ccccc34)C(c3c(OC)ccc4c5c([nH]c34)[C@]3(C(=O)OC)C[C@@H]4C[C@H](CC)[C@@H]3N(CC5)C4)C[C@H]1[C@@H]2C(=O)OC (stereo not given in full)	4.4 µM	5.2 µM	5 µM	4.1 µM	5.6 µM
C/C=C1/CN(C)[C@H]2Cc3c([nH]c4ccccc34)[C@H](c3c(OC)ccc4c5c([nH]c34)[C@]3(C(=O)OC)C[C@H]4C[C@H](CC)[C@@H]3N3C[C@@H]5O[C@H]43)C[C@H]1[C@]2(CO)C(=O)OC	5.3 µM	4.8 µM	4.8 µM	4.7 µM	5.6 µM
C/C=C1/CN2COC[C@]3(C(=O)OC)[C@@H]1C[C@@H](c1c(OC)ccc4c5c([nH]c14)[C@]1(C(=O)OC)C[C@H]4C[C@H](CC)[C@@H]1N(CC5)[C@@H]4CO)c1[nH]c4ccccc4c1C[C@H]23	4.7 µM	5.1 µM	4.8 µM	4.9 µM	6 µM
C/C=C1/CN(C)[C@H]2Cc3c([nH]c4ccccc34)[C@H](c3cc4[nH]c5c(c4cc3OC)CCN3C[C@H]4C[C@H](CC)[C@H]3[C@H]5C4)C[C@H]1[C@@H]2C(=O)OC	4.3 µM	4.5 µM	4.8 µM	4.4 µM	4.7 µM
C/C=C1/CN(C)[C@H]2Cc3c([nH]c4ccccc34)[C@H](c3c(OC)ccc4c5c([nH]c34)[C@]3(C(=O)OC)C[C@H]4C[C@H](CC)[C@@H]3N(CC5)C4)C[C@H]1[C@]2(CO)C(=O)OC	4.5 µM	4.8 µM	4.2 µM	4.1 µM	5.3 µM
C/C=C1/CN2COC[C@]3(C(=O)OC)[C@@H]1C[C@@H](c1c(OC)ccc4c1N=C1[C@]5(C(=O)OC)C[C@H]6C[C@H](CC)[C@@H]5N(CC[C@]14O)C6)c1[nH]c4ccccc4c1C[C@H]23	4.9 µM	8.2 µM	4.5 µM	4.7 µM	6.5 µM
CC[C@]1(O)C[C@@H]2CN(CCc3c([nH]c4ccccc34)[C@@](C(=O)OC)(c3cc4c(cc3OC)N(C)[C@H]3[C@@](O)(C(=O)OC)[C@H](OC(C)=O)[C@]5(CC)C=CCN6CC[C@]43[C@@H]65)C2)C1 [VINBLASTINE]	0.023 µM	0.032 µM	0.0044 µM	2.48 µM	0.0073 µM
CC[C@H]1C[C@@H]2C[C@@]3(C(=O)OC)c4[nH]c5c([C@@H]6C[C@H]7[C@@]8(C(=O)OC)CO[C@H](N(C)[C@H]8Cc8c6[nH]c6ccccc86)[C@@]76O[C@H]6C)c(OC)ccc5c4CCN(C2=O)[C@@H]13	5.9 µM	8.2 µM	5.7 µM	5.8 µM	8.3 µM
C/C=C1/CN(C)[C@H]2Cc3c([nH]c4ccccc34)[C@H](c3ccc4[nH]c5c(c4c3)CCN3C[C@@H]4C[C@H](CC)[C@H]3[C@@]5(C(=O)OC)C4)C[C@H]1[C@]2(CO)C(=O)OC	9.8 µM	5.2 µM	6.7 µM	8.3 µM	> 10 µM
